The whole screen tested about 2,500 compounds, of which about 1,200 (48%) were called active.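 Rule for the calls: active = mean activation above the low control average plus 3 SD, as set in the primary screen (cut at about 12% in these data); inactive = the rest.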 The set was probably picked from earlier hits. The list shows a part of the results.

The assay has as its target Troponin I, cardiac muscle (Homo sapiens) + Troponin T, cardiac muscle (Homo sapiens) + Troponin C, slow skeletal and cardiac muscles (Homo sapiens) (UniProt P19429+P45379+P63316). Put plainly: cardiac RTF calcium sensitivity activators, confirmation, biochemical, IANBD-TnC fluorescence, triplicate (AID 504383).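 Note: 0% = DMSO at 0.472 mM calcium and 100% = DMSO at 2.9 mM calcium.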 The note with it: IANBD-labeled cardiac RTF, Ca2+ sensitivity fluorescence; at 7.2 µM; stronger effect = higher value; scaled from EC20 to saturating calcium; tested at EC20 calcium, 0.472 mM. The method in brief: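 material = labelled regulated thin filaments | probe or stimulus = Ca2+ 0.472 mM, EC20 level | dosing = single nominal compound dose of 7.2 µM | schedule = 15 min at 25 °C | signal = fluorescence intensity of labelled filaments | evaluation = fluorescence gain scaled between EC20 and EC100 calcium controls | benchmarks = low control EC20 calcium, high control EC100 calcium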
`O=C1NC(=NCc2ccccc2)S/C1=C\c1ccccc1`: the activation is 50.1% (active).

In the case of `COC(=O)C1CCN(C(=O)CN2C(=O)c3ccccc3S2(=O)=O)CC1`, the activation was 2170% (active).

As for `CC(C)(C)c1cc(NCc2ccccn2)n2ncc(-c3ccc(Cl)cc3)c2n1`, the activation was 7.76% (inactive).

Take `CC(Oc1ccc(F)cc1)C(=O)Nc1sc2c(c1C(=O)NCc1cccnc1)CCCC2` (stereo not given): the activation is 83.6% (active).

As for `CCc1ccc(C2C(C#N)=C(N)SC(N)=C2C#N)s1`, the activation is 9.19% (inactive).

With `O=C(COC(=O)c1ccc(O)cc1)Nc1ccc2c(c1)OCCO2`, the activation is 78.5% (active).

`O=C(O)c1ccccc1/C=N/NC(=S)NC1CCCCC1`: the activation is 5.68% (inactive).

Consider `CCCCCCn1c(=O)[nH]c2nc3cc(N)c(C)cc3nc2c1=O`, for which the activation was 158% (active).

As to `COc1cc(OC)c(OC)cc1/C=C1\Oc2cc(OCC(=O)N3Cc4ccccc4C[C@H]3C(=O)O)ccc2C1=O`, the activation is 7.71% (inactive).

On to `CN(C)CCCN1C(=O)c2cccc3c([N+](=O)[O-])ccc(c23)C1=O`, for which the activation was 38.5% (active).

For `Clc1ccccc1N=Nc1ccccn1`, the activation is 9.89% (inactive).

Regarding `COC(=O)C[n+]1cccc2ccccc21`, the activation was 212% (active).

Consider `CN1CC[C@@H]2C(=O)N3CCc4ccc(Br)cc4[C@@H]3C[C@@H]21`, for which the activation is 10.5% (inactive).

Regarding `O=C(O)c1ccc2c(c1)S(=O)(=O)c1ccccc1C2=O`, the activation is 6.82% (inactive).

For `O=C(c1cccc(F)c1)N1CCN(C(=O)c2cc(-c3ccc(Cl)cc3Cl)on2)CC1`, the activation is 3.41% (inactive).

For the compound `COc1cccc(N=C2NC(=O)/C(=C/c3cc([N+](=O)[O-])ccc3O)S2)c1`, the activation is 9.82% (inactive).

For the compound `COc1cccc(C2CC(c3ccccc3)n3ncnc3N2)c1` (stereo not given), the activation is 19.8% (active).

`Cc1ccc(SCC(=O)OCC(=O)NCc2cccs2)cc1`: the activation was 12.8% (active).

Take `Fc1ccc(-c2nc3ccncc3[nH]2)cc1`: the activation was 13% (active).

In the case of `CCCCn1c(N)c(N(CC(C)C)C(=O)Cc2ccc(S(=O)(=O)N3CCOCC3)s2)c(=O)[nH]c1=O`, the activation was 8.87% (inactive).

Take `COc1cccc(/C=C(/C#N)c2nc3ccccc3[nH]2)c1OC(C)C(=O)O` (stereo not given): the activation was 5.66% (inactive).

With `Cc1ccccc1-n1c(O)c(/C=C/C=Nc2ccccc2)c(=O)[nH]c1=O`, the activation is 19.4% (active).

Consider `CC(C)(C)c1cc(NC(=O)c2cccc(S(=O)(=O)N3CCOCC3)c2)no1`, for which the activation is 23.5% (active).

As to `CC(C)C(C(=O)O)N1C(=O)/C(=C/c2cccn2C)SC1=S` (stereo not given), the activation was 21.6% (active).

Take `CN1/C(=C\C=C2/SC(=S)N(CC(=O)O)C2=O)C(C)(C)c2ccccc21`: the activation was 7.05% (inactive).
